# Results as given in PMC4080709 (Science translational medicine, 2014).
# What was measured:
# MeV isolates = assay: in vitro efficacy testing against a panel of MeV isolates; type: cell-based, measles virus
# Outline: (§1)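 Virus yield reduction: cell-associated progeny titred by TCID₅₀. MeV is handled on Vero-hSLAM cells and CDV on Vero-cSLAM cells. Compound in DMSO. EC₅₀ from four-parameter variable-slope non-linear regression, with 95% asymmetric confidence intervals, from at least three independent experiments per virus. SI = CC₅₀/EC₅₀. MeV panel covers seven endemic genotypes; CDV strains are recombinant 5804PeH and Snyder Hill.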
# [1] = test system: CDV-5804PeH and Snyder Hill isolate; assay: in vitro efficacy testing against pathogenic CDV strains; type: cell-based, canine distemper virus; conditions: recombinant CDV-5804PeH and neuroadapted Snyder Hill isolate
# Outline: as §1
# [2] = test system: established human and animal cell lines and primary human PBMCs; assay: CytoTox96 non-radioactive cytotoxicity assay; type: cell-based
# Outline: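 CytoTox96 non-radioactive cytotoxicity assay; highest concentration tested 75 µM. Signal normalised to vehicle controls as %-toxicity = 100-((specific_490nm)/([…])*100). CC₅₀ derived from the mean of four replicates. Compound dissolved in DMSO. Cell lines kept at 37°C, 5% CO₂ in DMEM with 7.5% FBS.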
# [3] = single-dose oral PK study in ferrets; type: in vivo; conditions: ferret, single-dose p.o. 50 mg/kg
# Outline: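 Ferrets given a single oral dose of 50 mg/kg in PEG-200/0.5% methylcellulose (10/90) at time zero, with blood sampled at set time points afterwards. Plasma prepared from heparinised blood. Drug quantified by internal-standard, reversed-phase isocratic HPLC with positive-ion electrospray LC/MS/MS. PK parameters estimated by modelling software.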
# serum protein binding = type: in vitro ADME
# [4] = shelf-stability at ambient temperature; type: physicochemical
# MeV polymerase complex = MeV polymerase complex (Measles virus, UniProt P12576); assay: minigenome luciferase replicon reporter assay, MeV; type: cell-based; conditions: 10 µM highest
# CDV polymerase complex = CDV polymerase complex (Canine distemper virus, UniProt P24658); assay: minigenome luciferase replicon reporter assay, CDV; type: cell-based; conditions: 10 µM highest
# RSV polymerase complex = RSV polymerase complex (Human respiratory syncytial virus A, UniProt P28887); assay: minigenome luciferase replicon reporter assay, RSV; type: cell-based; conditions: 10 µM highest
# [5] = test system: CDV-5804PeH recombinants harboring L resistance mutations; assay: dose-response inhibition of resistant CDV-5804PeH recombinants; type: cell-based, canine distemper virus
# Outline: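 Candidate L resistance mutations introduced singly into the CDV-5804PeH background by site-directed mutagenesis. Recombinants recovered, and mutations confirmed by RT-PCR and cDNA sequencing. Dose-response inhibition measured as cell-associated viral titres (TCID₅₀ on Vero-cSLAM cells), as mean ± SD of at least three independent experiments. Four-parameter variable-slope regression.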
# CDV-5804PeH = assay: oral efficacy in ferrets infected intranasally with lethal CDV-5804PeH; type: in vivo, ferret
# Outline: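 Male and female adult European ferrets without CDV immunity, infected intranasally with 1×10⁵ TCID₅₀ CDV-5804PeH per animal (~10 LD₅₀). Dosing by gastric gavage at 50 mg/kg b.i.d. in PEG200/0.5% methylcellulose (10/90). Post-exposure arm starts 3 days post-infection and runs 14 days; controls receive vehicle. Daily clinical observation. Blood and weights taken days 0, 3, 7, 10, 14, then weekly. Survival analysed by log-rank (Mantel-Cox) test.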
# [6] = rat model; cited from earlier work
# [7] = cited from earlier work
# RSV polymerase complex, sequence (P28887 whole entry, one chain of several): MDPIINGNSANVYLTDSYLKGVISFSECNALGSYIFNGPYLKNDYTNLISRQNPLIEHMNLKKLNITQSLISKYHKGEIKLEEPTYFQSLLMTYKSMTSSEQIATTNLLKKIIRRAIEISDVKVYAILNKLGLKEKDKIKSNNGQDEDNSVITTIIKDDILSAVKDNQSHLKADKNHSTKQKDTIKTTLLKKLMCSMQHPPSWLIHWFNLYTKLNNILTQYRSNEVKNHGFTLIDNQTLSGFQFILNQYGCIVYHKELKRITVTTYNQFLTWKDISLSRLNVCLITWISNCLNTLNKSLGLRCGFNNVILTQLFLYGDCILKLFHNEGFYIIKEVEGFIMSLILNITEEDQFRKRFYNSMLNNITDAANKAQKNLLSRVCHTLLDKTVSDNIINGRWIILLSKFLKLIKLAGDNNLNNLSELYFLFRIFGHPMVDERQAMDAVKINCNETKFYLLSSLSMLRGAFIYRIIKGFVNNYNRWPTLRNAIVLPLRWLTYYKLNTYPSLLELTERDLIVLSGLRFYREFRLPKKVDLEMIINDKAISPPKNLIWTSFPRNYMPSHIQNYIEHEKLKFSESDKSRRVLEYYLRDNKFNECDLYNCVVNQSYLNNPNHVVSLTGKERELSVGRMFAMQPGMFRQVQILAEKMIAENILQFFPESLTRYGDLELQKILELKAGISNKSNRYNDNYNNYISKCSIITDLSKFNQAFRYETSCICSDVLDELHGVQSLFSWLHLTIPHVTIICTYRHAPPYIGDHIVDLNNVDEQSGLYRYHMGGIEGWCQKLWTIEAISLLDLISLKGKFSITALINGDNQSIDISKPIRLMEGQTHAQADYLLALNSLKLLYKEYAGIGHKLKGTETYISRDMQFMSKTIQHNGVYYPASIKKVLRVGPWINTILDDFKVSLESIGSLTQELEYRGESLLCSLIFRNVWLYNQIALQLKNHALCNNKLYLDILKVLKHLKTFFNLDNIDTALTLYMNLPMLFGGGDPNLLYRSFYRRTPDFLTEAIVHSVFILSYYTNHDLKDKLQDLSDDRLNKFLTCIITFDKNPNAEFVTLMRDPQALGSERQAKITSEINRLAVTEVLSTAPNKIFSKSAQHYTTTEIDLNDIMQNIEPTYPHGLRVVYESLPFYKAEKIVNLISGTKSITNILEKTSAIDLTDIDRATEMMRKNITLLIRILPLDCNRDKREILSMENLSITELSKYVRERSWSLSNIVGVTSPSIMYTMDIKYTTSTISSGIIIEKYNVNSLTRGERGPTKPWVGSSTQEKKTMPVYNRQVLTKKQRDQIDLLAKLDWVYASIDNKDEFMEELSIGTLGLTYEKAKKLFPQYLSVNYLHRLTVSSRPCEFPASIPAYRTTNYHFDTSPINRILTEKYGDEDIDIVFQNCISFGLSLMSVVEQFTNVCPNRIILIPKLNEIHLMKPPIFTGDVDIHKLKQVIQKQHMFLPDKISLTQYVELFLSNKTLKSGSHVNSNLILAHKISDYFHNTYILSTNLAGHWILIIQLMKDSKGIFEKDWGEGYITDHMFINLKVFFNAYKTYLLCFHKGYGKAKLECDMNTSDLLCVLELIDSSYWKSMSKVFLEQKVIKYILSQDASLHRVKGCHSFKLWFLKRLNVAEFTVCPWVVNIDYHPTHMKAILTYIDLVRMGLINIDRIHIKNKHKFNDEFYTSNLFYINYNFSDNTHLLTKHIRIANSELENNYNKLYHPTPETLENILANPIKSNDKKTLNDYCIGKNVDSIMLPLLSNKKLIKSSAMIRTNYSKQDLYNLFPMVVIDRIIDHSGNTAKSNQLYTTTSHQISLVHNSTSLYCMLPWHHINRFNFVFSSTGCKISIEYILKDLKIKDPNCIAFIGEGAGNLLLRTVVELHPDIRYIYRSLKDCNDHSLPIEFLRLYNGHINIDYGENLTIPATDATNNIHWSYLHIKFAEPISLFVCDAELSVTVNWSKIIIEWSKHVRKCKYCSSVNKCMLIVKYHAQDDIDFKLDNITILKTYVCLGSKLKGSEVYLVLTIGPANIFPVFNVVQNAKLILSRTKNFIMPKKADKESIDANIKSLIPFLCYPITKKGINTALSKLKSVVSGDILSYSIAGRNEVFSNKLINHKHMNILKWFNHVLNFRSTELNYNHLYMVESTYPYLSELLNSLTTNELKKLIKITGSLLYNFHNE
# CDV polymerase complex, sequence (P06940 whole entry): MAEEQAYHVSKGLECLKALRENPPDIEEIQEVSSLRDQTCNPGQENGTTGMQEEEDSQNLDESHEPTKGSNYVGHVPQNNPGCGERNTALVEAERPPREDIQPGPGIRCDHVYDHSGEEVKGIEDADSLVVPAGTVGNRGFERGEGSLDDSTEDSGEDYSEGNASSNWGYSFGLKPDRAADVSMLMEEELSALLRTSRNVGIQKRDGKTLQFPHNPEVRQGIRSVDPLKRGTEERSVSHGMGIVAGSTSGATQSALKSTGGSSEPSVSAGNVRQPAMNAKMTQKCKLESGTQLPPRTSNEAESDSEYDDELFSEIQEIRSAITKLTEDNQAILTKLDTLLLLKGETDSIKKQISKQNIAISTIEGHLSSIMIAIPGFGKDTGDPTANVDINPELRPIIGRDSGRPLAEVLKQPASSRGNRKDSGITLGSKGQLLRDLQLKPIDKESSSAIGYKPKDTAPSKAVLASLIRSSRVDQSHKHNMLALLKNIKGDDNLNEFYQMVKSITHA
# CDV polymerase complex, sequence (P24658 whole entry): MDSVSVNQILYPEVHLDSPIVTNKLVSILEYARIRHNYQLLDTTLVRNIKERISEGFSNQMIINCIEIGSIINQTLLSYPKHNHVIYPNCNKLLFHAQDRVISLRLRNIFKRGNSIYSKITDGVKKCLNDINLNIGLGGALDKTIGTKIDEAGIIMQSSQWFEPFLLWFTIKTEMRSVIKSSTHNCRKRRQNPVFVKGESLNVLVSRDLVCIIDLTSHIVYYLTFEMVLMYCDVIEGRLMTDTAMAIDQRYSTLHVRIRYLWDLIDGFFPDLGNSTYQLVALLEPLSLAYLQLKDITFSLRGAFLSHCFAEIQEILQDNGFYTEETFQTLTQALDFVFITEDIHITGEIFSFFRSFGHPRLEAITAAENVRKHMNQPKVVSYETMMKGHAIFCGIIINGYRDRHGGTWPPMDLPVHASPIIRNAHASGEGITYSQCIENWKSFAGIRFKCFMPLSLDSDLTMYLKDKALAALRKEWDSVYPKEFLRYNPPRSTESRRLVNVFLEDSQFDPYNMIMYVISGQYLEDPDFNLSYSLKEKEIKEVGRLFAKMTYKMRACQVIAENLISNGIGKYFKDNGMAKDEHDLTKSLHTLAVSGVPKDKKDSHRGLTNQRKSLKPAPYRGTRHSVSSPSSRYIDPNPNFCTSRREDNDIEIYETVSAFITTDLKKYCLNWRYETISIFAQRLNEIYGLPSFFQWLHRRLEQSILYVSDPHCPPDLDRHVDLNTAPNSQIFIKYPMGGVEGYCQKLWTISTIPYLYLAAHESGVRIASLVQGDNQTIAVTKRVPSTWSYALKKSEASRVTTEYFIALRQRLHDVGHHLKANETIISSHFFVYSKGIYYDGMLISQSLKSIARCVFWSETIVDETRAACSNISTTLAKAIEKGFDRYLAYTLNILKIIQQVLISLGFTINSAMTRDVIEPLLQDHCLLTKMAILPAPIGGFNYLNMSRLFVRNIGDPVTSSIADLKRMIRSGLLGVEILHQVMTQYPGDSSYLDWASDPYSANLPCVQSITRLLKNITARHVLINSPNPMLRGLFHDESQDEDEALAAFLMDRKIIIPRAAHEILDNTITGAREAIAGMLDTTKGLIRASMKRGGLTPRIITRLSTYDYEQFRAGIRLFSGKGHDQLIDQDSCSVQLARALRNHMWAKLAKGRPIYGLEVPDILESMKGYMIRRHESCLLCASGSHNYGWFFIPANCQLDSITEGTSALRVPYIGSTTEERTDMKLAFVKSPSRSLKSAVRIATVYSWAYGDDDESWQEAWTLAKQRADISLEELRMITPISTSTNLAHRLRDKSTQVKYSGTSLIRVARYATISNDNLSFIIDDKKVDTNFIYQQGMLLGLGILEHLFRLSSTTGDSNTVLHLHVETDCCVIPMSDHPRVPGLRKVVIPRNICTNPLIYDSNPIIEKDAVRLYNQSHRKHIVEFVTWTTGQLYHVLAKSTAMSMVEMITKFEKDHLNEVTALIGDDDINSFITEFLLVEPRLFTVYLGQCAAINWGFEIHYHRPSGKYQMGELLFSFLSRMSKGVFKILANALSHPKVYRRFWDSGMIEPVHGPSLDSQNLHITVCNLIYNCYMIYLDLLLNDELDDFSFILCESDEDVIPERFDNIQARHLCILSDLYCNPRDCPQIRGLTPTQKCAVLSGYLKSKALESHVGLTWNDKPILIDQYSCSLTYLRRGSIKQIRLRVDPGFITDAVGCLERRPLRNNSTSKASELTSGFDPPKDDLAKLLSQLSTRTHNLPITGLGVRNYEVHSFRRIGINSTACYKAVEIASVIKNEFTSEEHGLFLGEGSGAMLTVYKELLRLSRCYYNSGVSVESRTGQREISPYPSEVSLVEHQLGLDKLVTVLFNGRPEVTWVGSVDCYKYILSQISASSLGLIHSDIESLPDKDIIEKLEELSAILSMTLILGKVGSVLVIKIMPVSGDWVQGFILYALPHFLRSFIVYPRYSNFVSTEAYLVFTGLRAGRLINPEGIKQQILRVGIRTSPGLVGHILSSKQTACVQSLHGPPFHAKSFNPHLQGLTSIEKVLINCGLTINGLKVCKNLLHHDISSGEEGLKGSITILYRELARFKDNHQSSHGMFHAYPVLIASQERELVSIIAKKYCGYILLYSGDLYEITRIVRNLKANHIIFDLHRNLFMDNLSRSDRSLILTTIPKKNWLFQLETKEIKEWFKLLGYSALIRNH
smiles,measurement,setting,value
Cn1nc(C(F)(F)F)cc1C(=O)Nc1ccc(S(=O)(=O)N2CCCC[C@H]2CCN2CCOCC2)cc1 [ERDRP-0519],"selectivity indices (SI), CC50/EC50",MeV isolates; against all MeV targets analyzed,> 200
same,antiviral potency,MeV isolates; panel of MeV isolates representing clades currently endemic worldwide,nanomolar
same,potency reduction against CDV strains relative to MeV,[1],approximately 2 fold
same,cytotoxicity,[2],low cytotoxicity
same,peak plasma concentration,[3]; PEG-200/0.5% methylcellulose (10/90),"exceeded 1,500 ng/ml"
same,peak plasma concentration,[3]; converted from ng/ml,approximately 3.5 µM
same,serum protein binding,serum protein binding,< 95%
same,shelf-stability,[4],exceeded one year without loss of activity
same,inhibition of RdRp (replicon reporter) activity,MeV polymerase complex,potently inhibited
same,inhibition of RdRp (replicon reporter) activity,CDV polymerase complex,potently inhibited
same,inhibition of RdRp (replicon reporter) activity,RSV polymerase complex,not blocked
same,increase in EC90 concentration versus standard CDV-5804PeH,[5]; CDV-5804PeH-LG835R,approximately 8 fold
same,increase in EC90 concentration versus standard CDV-5804PeH,[5]; CDV-5804PeH-LH589Y,approximately 8 fold
same,increase in EC90 concentration versus standard CDV-5804PeH,[5]; CDV-5804PeH-LH816L,approximately 8 fold
same,increase in EC90 concentration versus standard CDV-5804PeH,[5]; CDV-5804PeH-LN398D,approximately 2 fold
same,increase in EC90 concentration versus standard CDV-5804PeH,[5]; CDV-5804PeH-LT751I,> 20 fold
same,increase in EC90 concentration versus standard CDV-5804PeH,[5]; CDV-5804PeH-LT776A,> 20 fold
same,PBMC responsiveness (PHA-stimulated proliferation),CDV-5804PeH; PET group,only transiently impaired
same,clinical signs of disease,CDV-5804PeH; PET group,remained subclinical
same,humoral response (neutralizing antibodies),CDV-5804PeH; PET group,strong humoral response
same,signs of compound-induced toxicity,"CDV-5804PeH; PET group, 50 mg/kg p.o. b.i.d. for 14 days",not observed signs of compound-induced toxicity
same,prolongation of survival of treated ferrets,CDV-5804PeH; pre-exposure prophylaxis,up to 2 fold
same,animal survival,"CDV-5804PeH; prophylactic dosing, 50 mg/kg p.o. b.i.d. from 24 hours pre-infection",significantly prolonged animal survival
same,interferon induction levels in PBMCs,CDV-5804PeH; prophylactically treated animals,low interferon induction levels
same,clearance of infection,"CDV-5804PeH; therapeutically dosed animals, by day 28 pI",completely cleared the infection
same,oral availability,[6],39%
same,bidirectional membrane permeability,[7],high
